ChEMBL document CHEMBL4513216, “Probing the Open Global Health Chemical Diversity Library for Multistage-Active Starting Points for Next-Generation Antimalarials” (ACS Infect Dis, 2020)

Assay: Toxicity liver stage against HepG2, at 10uM
Format: cell-based
Design: test concentration 10 uM, cell line HepG2-A16-CD81EGFP
Settings: human, HepG2-A16-CD81EGFP cells; read-out: INHIBITION
Procedure, shortened: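 Uninfected HepG2-A16-CD81EGFP cells, 3 × 10^3 per well, 1536-well, plated on prespotted compound at 10 μM final, parasite-free screening media added to match infected plates; puromycin 10 μM positive, DMSO 0.5% negative; run in parallel with 48 h PbLuc assay at 37 °C, 5% CO2; viability by CellTiter-Glo luminescence, normalized to controls.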

Structure (SMILES)	cytotoxicity at 10 µM [%]
CCCn1cnc2c1CN(C(=O)c1ccc(F)cc1)[C@H](C(=O)OC)C2	4.94
CCN(CC)C1(Cc2cc(-c3cccc(O)c3)on2)COC1	7.71
O=C(NCCCN1CCOCC1)c1ccc(-n2ccc3ccccc32)s1	-3.42
COc1cc(CN2CCCCCC2c2cccs2)cc(OC)c1OC (configuration not stated)	33.3
Cc1cc(Cl)ccc1-n1ncc(C(=O)N(C)CCc2ccccn2)c1N	-7.3
COC1(CNC(=O)c2ccc(F)c(F)c2)CCSC1 (configuration not stated)	-2.11
O=C(O)c1cc(S(=O)(=O)Nc2cnn(C3CCOCC3)c2)ccc1F	-10.9
O=C(c1ccoc1)N1CCC2(CC1)C(=O)N(CC1CC1)c1ccccc12	10.7
O=C1CC2(CCCCN2C(=O)c2ccccc2)CN1CC1CC1 (configuration not stated)	3.85
CC(C)NC(=O)N1CCCC2(CC(C(=O)Nc3ccccc3)=NO2)C1 (configuration not stated)	-3.36
COCC(=O)N1Cc2nccn2CC(COc2cccnc2)C1 (configuration not stated)	5.41
CNC(=O)CCc1cc(C2CCCN2C(=O)CO)nc(C)n1 (configuration not stated)	-0.785
CC(C)N1CC(c2ccnc(Nc3nccs3)n2)C1	1.18
CC(C(=O)N1CCOCC1)n1nc(-c2cccs2)cc(N)c1=O (configuration not stated)	8.74
CN(C)C(=O)C1CN(c2ccncn2)CCN(C2CCOCC2)C1 (configuration not stated)	-0.621
COc1ccc(SCC2CNc3nc4ccccc4c(=O)n32)cc1 (configuration not stated)	7.69
CN1CCOC(C(=O)N(C)c2ccc3c(c2)CCO3)C1 (configuration not stated)	-45.4
CC(OCC1CC1)C(=O)N1CCCN(c2cccnn2)CC1 (configuration not stated)	8.13
Cc1nc(CC2CCCN(Cc3nc(N)c4ccccc4n3)C2)no1 (configuration not stated)	-41.3
N#CCCN(Cc1ccco1)C(=O)CN1CCCC1c1cccs1 (configuration not stated)	-2.56
COCCOc1ccc(NC(=O)N(CCCO)CC(C)(C)C)cn1	-7.85
CCC(C)(CC(=O)OC)NC(=O)c1ccc2[nH]ccc2c1 (configuration not stated)	-2.8
Cc1ccc(F)cc1NC(=O)CNc1cccc2c1CCCC2	4.33

Structure (SMILES)	cytotoxicity at 10 µM [%]
Cc1nn(C)c(N(C)C)c1CNCc1cnn(Cc2ccccc2)c1	-5.6
COc1cc(C(=O)N(CCC#N)Cc2ccccn2)ccc1C	11.3
Cc1cccc(N(C)S(=O)(=O)c2cc(C(=O)O)cs2)c1C	-0.731
Cc1nn(C)c(C)c1OCC(=O)NCC(O)c1ccsc1 (configuration not stated)	2.27
O=C(CCCNCc1ccc(Cl)c2cccnc12)NC1CC1	-4.76
CCOCCC(=O)NC1(c2cccc(Br)c2)CC1	7.53
CC(C)(C)c1nnc(CN2CCN(C(=O)N3CCCCC3)CC2)o1	2.44
CN(C)c1ccc(C(=O)N(CCO)CC2CC2)c(F)c1	5.25
COCCN(Cc1cccnc1)S(=O)(=O)c1cccc(F)c1F	-1.89
CC(C)c1n[nH]c(C2CN(C(=O)c3cc(C4CC4)on3)CCO2)n1 (configuration not stated)	-1.7
Cc1ccc(C(=O)NCC(O)c2cnn(C)c2)c(Br)c1 (configuration not stated)	-6.53
CC(C)CC(=O)NCCCn1cncn1	-18.9
Cc1cc(C(=O)N2CCN(CC(O)Cn3cccn3)CC2)c(C)o1 (configuration not stated)	-4.76
Cc1ccc(NC(=O)C2CCc3ccccc3N2)cc1 (configuration not stated)	-5.57
CCCOC1CCCN(C(=O)c2[nH]nc(C)c2Br)C1 (configuration not stated)	0.595
Cc1nnc2n1CCN(C(=O)CN1C(=O)CSc3ccccc31)C2	0.442
CS(=O)(=O)Cc1ccc(C(=O)NCc2ccc(Cl)cc2Cl)cc1	-47.6
O=C1C(Nc2ccc3nccnc3n2)CCN1c1ccccc1 (configuration not stated)	0.562
Cc1nccn1C1CCCN(C(=O)Cn2ccc(=O)n(C)c2=O)C1 (configuration not stated)	-5.17
CCc1nnc2n1CCN(C(=O)c1csc(-c3cnn(C)c3)n1)C2	6.41
O=c1cc(CN2CCCC2)nc2n1CCCN(S(=O)(=O)C1CC1)C2	-3.56
Cc1ccsc1C(=O)N1CCc2ncc(Cn3cccn3)n2CC1	-108
COCCC1COC2(CCN(C(=O)c3ccco3)CC2)C1 (configuration not stated)	3.63

Structure (SMILES)	cytotoxicity at 10 µM [%]
CCCN1CCCn2nc(CNS(=O)(=O)c3cccc(F)c3)cc2C1	-13.1
O=C(O)[C@@H]1CN(Cc2cnc(C3CCCCC3)nc2)C[C@H]1C1CC1	-10
Cc1nn(C)c(C)c1CN(C)C(=O)c1cccc(CCC(C)(C)O)c1	3.13
CN(Cc1nc(CC2CC2)no1)CC1COc2ccccc2O1 (configuration not stated)	-3.89
Cc1ccc(OC2(C(=O)O)CCN(C(=O)c3ccccc3F)CC2)cn1	2.75
CCC(NC1Cc2ccccc2C1)c1ccc(S(C)(=O)=O)cc1 (configuration not stated)	-2.02
c1cc(CN2CCC(c3nnc4n3CCCCC4)CC2)c2c(c1)OCO2	-3.14
CC(C)c1nnc(NCc2cc3n(n2)CCNC3)s1	-2.11
Cc1nc(C2CCNCC2)cc(N2CCCC(C(=O)NCCCO)C2)n1 (configuration not stated)	-124
Cc1nc2cc(C(=O)N3C[C@@H](C(=O)O)[C@H](C4CC4)C3)ccc2[nH]1	-12.1
Nc1ccc(C(=O)N2CCC(Oc3cccc(C(F)(F)F)c3)CC2)cn1	5.3
COCCC1CCCCN1C(=O)c1coc(COc2ccccc2F)n1 (configuration not stated)	3.97
Cc1cc2ccccc2n1CCC(=O)N1CCC2(CC1)CNC(=O)C2	0.105
CCN(CC1=CCN(C)CC1)C(=O)CCOC	5.09
O=C(NCCc1ccccc1)c1cn(CCNCc2cccnc2)nn1	-2.68
Cc1cc(C(F)(F)F)nc(CNC(=O)CCC2CCCN(C)C2)n1 (configuration not stated)	-53.9
CN1CCCC2(CCN(S(=O)(=O)c3c(Cl)nc4sccn34)C2)C1=O (configuration not stated)	12.4
CCc1nccn1CCC(=O)N1CC[C@H](CO)[C@H](O)C1	-1.2
NCCn1cc(C(=O)NCc2ccccc2Cn2cccn2)nn1	3.41
COc1nc2c(cc1C(=O)NCCCc1csc(N)n1)CCC2	3.63
COc1ccc(C(C(=O)O)N2CCN(C3CCCCC3)CC2)cc1OC (configuration not stated)	-4.89
CCc1nc(C)sc1CN1CC[C@@](O)(C2CC2)[C@H](C)C1	-10.3
Cc1nc(C(=O)N2CCCC(c3cccc(-n4ccnc4)n3)C2)co1 (configuration not stated)	8.31

Structure (SMILES)	cytotoxicity at 10 µM [%]
CN(C)Cc1ccnc(C2CCCN2Cc2cc[nH]n2)n1 (configuration not stated)	-0.902
CCN(CC)C(=O)c1ccc(CNc2cncc(-n3cccn3)n2)cc1	7.18
CC(C)Oc1ccc(CNC(=O)NCc2ccncc2)cc1F	-18.3
CCc1nc(C2CCCN2C(=O)c2cnns2)no1 (configuration not stated)	1.04
Cc1cnn(CC2CN(CC(=O)Nc3nccs3)CCO2)c1 (configuration not stated)	-7.51
CNc1cc(N2CCCC2CNCc2csc(C)n2)ncn1 (configuration not stated)	-9.71
Cc1ccc(C(=O)N2CCC(Oc3ccccc3)CC2)c(=O)[nH]1	-1.01
O=C(Cc1ccc(F)cc1)N1CCN(CC(O)c2ccccc2)CC1 (configuration not stated)	-11.2
Cc1nc(C2CCCN(C(=O)CCn3ccccc3=O)C2)no1 (configuration not stated)	-9.35
COc1c(C)cnc(CN2CCOC(Cn3cc(C)cn3)C2)c1C (configuration not stated)	-14.7
COc1cc(C(=O)Nc2nc(C)no2)ccc1OC1CCCC1	-2.12
COc1cccc(-n2c(C)cc(C(=O)NC(C)(C)C(N)=O)c2C)c1	-2
Brc1ccccc1-c1nnc(CNCCn2cccn2)o1	-24.5
Cc1nc(CN2CCCN(Cc3nccn3C(C)C)CC2)no1	-1.91
CC(=O)NCCNC(=O)CN1CCCC(Cn2cncn2)C1 (configuration not stated)	-18.9
CC(C)CCC(=O)N(C)CC(=O)Nc1ccc(Br)cn1	-8.39
CC(C)CC(=O)N(C)CC(=O)Nc1ccc(Br)cn1	-1.43
O=C(NC1CCN(Cc2cccc3c2OCCO3)CC1)c1cccs1	-4.71
CCn1nc2c(cc1=O)CN(CC(=O)Nc1nncs1)CC2	-0.284
Cc1cnn(CC2CCCN2C(=O)c2cc3ccccc3c(=O)[nH]2)c1 (configuration not stated)	-4.77
O=C(CCc1ccccc1)N1CCCCC1Cn1cccn1 (configuration not stated)	3.78
CCc1nnc2n1CCN(CCC(=O)Nc1cc(C)on1)C2	4.23
CN(Cc1ccco1)C(=O)[C@H]1CSCN1C(=O)OC(C)(C)C	-8.97

Structure (SMILES)	cytotoxicity at 10 µM [%]
CNc1nc(CNC(=O)Nc2cccc(-c3nnco3)c2)cs1	-5.26
Cc1cc(CN(C)C(=O)NC2CCCN(c3ncccn3)C2)no1 (configuration not stated)	-7.26
Cc1ncc(CN(C)C2CCCN(Cc3noc(C4CC4)n3)C2)s1 (configuration not stated)	-13.5
c1ncn(CC2CCCN(Cc3nc(C4CC4)no3)C2)n1 (configuration not stated)	-12.9
CC(=O)NC(C)(C)C(=O)Nc1ncc(Cc2ccc(C)c(F)c2)s1	0.987
O=C(NCCOCC(F)(F)F)c1ccc(-c2ccco2)[nH]c1=O	-8.5
Cc1ccc(N2CCCC(NCc3cccc4c3OCCO4)C2)nn1 (configuration not stated)	-1.69
Cc1cc(C)n(C2CCCN(C(=O)C3=NN(C)C(=O)CC3)C2)n1 (configuration not stated)	-9.21
O=C(CCNc1ncccn1)NCCc1ccn(-c2ccccc2)n1	0.914
O=C1CCC2(CCC(NCc3ccsc3)CC2)N1Cc1ccccc1 (configuration not stated)	3.79
c1cc(CN2Cc3nnn(CC4CC4)c3C(COCC3CC3)C2)co1 (configuration not stated)	-0.336
O=C(CN1CC(c2nc(C3CC3)no2)C1)N1CCOCC1	-9.76
COCC1CN(Cc2ccc(C)o2)Cc2cn(C)nc21 (configuration not stated)	-9.2
CNCC(=O)N1CC(c2cc(Nc3ncccn3)nc(C)n2)C1	4.19
CCOC1COC2(CCN(Cc3cccc(C#N)c3)CC2)C1 (configuration not stated)	-2.66
COc1ccc(C[C@H]2CN(C3CCOCC3)CC[C@@H]2OCC2CC2)cc1	2.38
Cn1nnc2c1C(COCc1cccnc1)CN(Cc1ccoc1)C2 (configuration not stated)	-2.55
CC(=O)N1CCC2(CC1)CNc1c(F)cccc12	4.79
Cc1[nH]c2cc(C3CCN(C(=O)c4ccccn4)CC3)nn2c(=O)c1C	0.636
CN(C)C(=O)CN1C[C@H]2CC[C@@H](C1)N(Cc1c(F)cccc1Cl)C2	5.48
